Measured values as given in ChEMBL document CHEMBL1687758, “Azithromycin alters macrophage phenotype and pulmonary compartmentalization during lung infection with Pseudomonas” (2010).
Active and inactive are the calls of the source. The calls are words filed in the database; no cut-off is given here.

Columns and labels:
[1] = test system: Mus musculus; assay: Immunomodulatory activity in Pseudomonas aeruginosa M57-15 infected C57BL/6 mouse lung assessed as CD11b-c+ cell expression level in lung digest at 0.16 g/kg, po measured after 14 days by flow cytometry (reference value: 23.93 +/- 4.10 %); assay type: functional
How it was run: (§1)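 Oral gavage of 0.16 g/kg daily (2% methylcellulose vehicle) began 4 days before intratracheal bead infection (1 × 105 to 2 × 10^5 CFU). On days 3, 7 and 14, cells were taken from lavage (0.3 mM EDTA buffer) and from collagenase/DNase lung digest (1 h, 37°C). Cells were stained for CD11b, CD11c, Gr-1, CD4, CD80, MHC-II and MR, with more than 50,000 events acquired. Counts were gated percent × manual cell count.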

[2] = test system: Mus musculus; assay: Immunomodulatory activity in Pseudomonas aeruginosa M57-15 infected C57BL/6 mouse lung assessed as CD11b-c+ cell expression level in lung lavage fluid at 0.16 g/kg, po measured after 14 days by flow cytometry (reference value: 72.38 +/- 13.69 %); assay type: functional; how it was run: as §1
[3] = test system: Mus musculus; assay: Immunomodulatory activity in Pseudomonas aeruginosa M57-15 infected C57BL/6 mouse lung assessed as CD11b+c- cell expression level in lung lavage fluid at 0.16 g/kg, po measured after 14 days by flow cytometry (reference value: 1.15 +/- 0.62 %); assay type: functional; how it was run: as §1
[4] = test system: Mus musculus; assay: Immunomodulatory activity in Pseudomonas aeruginosa M57-15 infected C57BL/6 mouse lung assessed as effect on CD11b+ cells infiltration in lung lavage fluid at 0.16 g/kg, po measured after 7 days by flow cytometry; assay type: functional, organism-based; how it was run: as §1
[5] = test system: Mus musculus; assay: Immunomodulatory activity in Pseudomonas aeruginosa M57-15 infected C57BL/6 mouse lung assessed as CD11b+c- cell expression level in lung lavage fluid at 0.16 g/kg, po measured after 7 days by flow cytometry (reference value: 1.13 +/- 0.30 %); assay type: functional; how it was run: as §1
[6] = test system: Mus musculus; assay: Immunomodulatory activity in Pseudomonas aeruginosa M57-15 infected C57BL/6 mouse lung assessed as increase of arginase activity in lung digest at 0.16 g/kg, po measured after 7 days
[7] = test system: Mus musculus; assay: Immunomodulatory activity in Pseudomonas aeruginosa M57-15 infected C57BL/6 mouse lung assessed as decrease of IL-12p70 production in CD11b+ cells in lung lavage fluid at 0.16 g/kg, po measured after 7 days by flow cytometry; assay type: functional, organism-based
How it was run: (§2)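 The first 1-ml lavage wash was frozen at −80°C. Samples diluted 5-fold were incubated 3 h at room temperature with capture beads for a cytometric bead array (IL-12p70, CCL2, TNF-α, IL-10, IFN-γ, IL-6) plus a PE-conjugated detection antibody. Fluorescence was read by flow cytometry against standard curves. Mice had daily oral 0.16 g/kg from 4 days before intratracheal infection.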

[8] = test system: Mus musculus; assay: Immunomodulatory activity in Pseudomonas aeruginosa M57-15 infected C57BL/6 mouse lung assessed as CD11b+c- cell expression level in lung digest at 0.16 g/kg, po measured after 3 days by flow cytometry (reference value: 25.42 +/- 10.57 %); assay type: functional; how it was run: as §1
[9] = test system: Mus musculus; assay: Immunomodulatory activity in Pseudomonas aeruginosa M57-15 infected C57BL/6 mouse lung assessed as increase of MHC2 expression in CD11b+ Gr1+ cells in alveolar space at 0.16 g/kg, po measured after 7 days by flow cytometry; assay type: functional, organism-based; how it was run: as §1
[10] = test system: Mus musculus; assay: Immunomodulatory activity in Pseudomonas aeruginosa M57-15 infected C57BL/6 mouse lung assessed as decrease of CCL2 production in CD11b+ cells in lung lavage fluid at 0.16 g/kg, po measured after 7 days by flow cytometry; assay type: functional, organism-based; how it was run: as §2
[11] = test system: Mus musculus; assay: Immunomodulatory activity in Pseudomonas aeruginosa M57-15 infected C57BL/6 mouse lung assessed as increase of mannose receptor expression in CD11b+ Gr1+ cells in lung digest at 0.16 g/kg, po measured after 7 days by flow cytometry; assay type: functional, organism-based; how it was run: as §1
[12] = test system: Mus musculus; assay: Immunomodulatory activity in Pseudomonas aeruginosa M57-15 infected C57BL/6 mouse lung assessed as decrease of TNFalpha production in CD11b+ cells in lung lavage fluid at 0.16 g/kg, po measured after 7 days by flow cytometry; assay type: functional, organism-based; how it was run: as §2
[13] = test system: Mus musculus; assay: Immunomodulatory activity in Pseudomonas aeruginosa M57-15 infected C57BL/6 mouse lung assessed as increase of mannose receptor expression in lung digest at 0.16 g/kg, po measured after 7 days by flow cytometry; assay type: functional, organism-based; how it was run: as §1
[14] = test system: Mus musculus; assay: Immunomodulatory activity in Pseudomonas aeruginosa M57-15 infected C57BL/6 mouse lung assessed as increase of total cells in lung digest at 0.16 g/kg, po measured by flow cytometry
[15] = test system: Mus musculus; assay: Immunomodulatory activity in Pseudomonas aeruginosa M57-15 infected C57BL/6 mouse lung assessed as up-regulation of CCR7 expression in CD11+ Gr1- cells in lung digest at 0.16 g/kg, po measured after 7 days by flow cytometry; assay type: functional, organism-based; how it was run: as §1
[16] = test system: Mus musculus; assay: Immunomodulatory activity in Pseudomonas aeruginosa M57-15 infected C57BL/6 mouse lung assessed as increase of CD4+ T cell in alveolar space at 0.16 g/kg, po measured after 7 days by flow cytometry; assay type: functional, organism-based; how it was run: as §1
[17] = test system: Mus musculus; assay: Immunomodulatory activity in Pseudomonas aeruginosa M57-15 infected C57BL/6 mouse lung assessed as CD11b-c+ cell expression level in lung lavage fluid at 0.16 g/kg, po measured after 3 days by flow cytometry (reference value: 47.01 +/- 33.74 %); assay type: functional; how it was run: as §1
[18] = test system: Mus musculus; assay: Immunomodulatory activity in Pseudomonas aeruginosa M57-15 infected C57BL/6 mouse lung assessed as CD11b+c+ cell expression level in lung digest at 0.16 g/kg, po measured after 14 days by flow cytometry (reference value: 6.6 +/- 1.86 %); assay type: functional; how it was run: as §1
[19] = test system: Mus musculus; assay: Immunomodulatory activity in Pseudomonas aeruginosa M57-15 infected C57BL/6 mouse lung assessed as reduction of CD11b- and Gr-1+ cells infiltration in lung lavage fluid at 0.16 g/kg, po measured after 7 days by flow cytometry; assay type: functional, organism-based; details: in the assay text read “lung digest” for “lung lavage fluid”; how it was run: as §1
[20] = test system: Mus musculus; assay: Immunomodulatory activity in Pseudomonas aeruginosa M57-15 infected C57BL/6 mouse lung assessed as CD11b+c+ cell expression level in lung lavage fluid at 0.16 g/kg, po measured after 3 days by flow cytometry (reference value: 2.38 +/- 0.75 %); assay type: functional; how it was run: as §1
[21] = test system: Pseudomonas aeruginosa; assay: Antibacterial activity against Pseudomonas aeruginosa M57-15 infected in C57BL/6 mouse assessed as effect on host weight loss at 0.16 g/kg, po measured up to 14 days; assay type: functional, organism-based
How it was run: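 Dosing was 0.16 g/kg daily by oral gavage in 2% methylcellulose, or vehicle, from 4 days before intratracheal bead infection (1 × 105 to 2 × 10^5 CFU). Body weight was followed over the study and compared with a sham-infected group. Groups had 3 to 6 mice, and each experiment was repeated at least three times.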

[22] = test system: Mus musculus; assay: Immunomodulatory activity in Pseudomonas aeruginosa M57-15 infected C57BL/6 mouse lung assessed as CD11b+c- cell expression level in lung lavage fluid at 0.16 g/kg, po measured after 3 days by flow cytometry (reference value: 1.20 +/- 0.41 %); assay type: functional; how it was run: as §1
[23] = test system: Mus musculus; assay: Immunomodulatory activity in Pseudomonas aeruginosa M57-15 infected C57BL/6 mouse lung assessed as CD11b+c+ cell expression level in lung digest at 0.16 g/kg, po measured after 7 days by flow cytometry (reference value: 5.16 +/- 1.09 %); assay type: functional; how it was run: as §1

Compound `CC[C@H]1OC(=O)[C@H](C)[C@@H](O[C@H]2C[C@@](C)(OC)[C@@H](O)[C@H](C)O2)[C@H](C)[C@@H](O[C@@H]2O[C@H](C)C[C@H](N(C)C)[C@H]2O)[C@](C)(O)C[C@@H](C)CN(C)[C@H](C)[C@@H](O)[C@]1(C)O` [AZITHROMYCIN] has an Activity [1] of 18.18%, an Activity [2] of 46.16% and an Activity [3] of 2.24%. For the same compound, the Activity [4] was “Active”, the Activity [5] was 13.3% and the Activity [6] was “Active”. For the same compound, the Activity [7] was “inactive”, the Activity [8] was 14.42% and the Activity [9] was “Active”. For the same compound, the Activity [10] was “Active”, the Activity [11] was “Active” and the Activity [12] was “Active”. The Activity [13] was “Active”, the Activity [14] was “Active” and the Activity [15] was “Active”. The Activity [16] was “Active”, the Activity [17] was 34.84% and the Activity [18] was 4.31%. The Activity [19] was “Active”, the Activity [20] was 2.37% and the Activity [21] was “inactive”. It also gave an Activity [22] of 0.42% and an Activity [23] of 17.1%.
